Series [1] concerns HEK293. Description: Cytotoxicity against human HEK293 cells assessed as reduction in cell viability measured after 72 hrs by SRB assay. It is filed as ADME, cell-based. The note with it: HEK293, 72 h. (In general: The SRB assay estimates cell density from bound dye.)
In series [2] the test system is A-375. The series can be described thus: Cytotoxicity against human A-375 cells assessed as reduction in cell viability measured after 72 hrs by SRB assay. Type of series: functional, cell-based. The note with it: A-375, 72 h.
Series [3] deals with HT-29. Description: Cytotoxicity against human HT-29 cells assessed as reduction in cell viability measured after 72 hrs by SRB assay. Type of series: functional, cell-based. The settings on record: HT-29, 72 h.
Series [4] deals with MCF7. The series can be described thus: Cytotoxicity against human MCF7 cells assessed as reduction in cell viability measured after 72 hrs by SRB assay. Type of series: functional, cell-based. The note with it: MCF7, 72 h.
Series [5] concerns A2780. The series can be described thus: Cytotoxicity against human A2780 cells assessed as reduction in cell viability measured after 72 hrs by SRB assay. Type of series: functional, cell-based. The note with it: A2780, 72 h.
Series [6] concerns FaDu. The series can be described thus: Cytotoxicity against human FaDu cells assessed as reduction in cell viability measured after 72 hrs by SRB assay. It is filed as functional, cell-based.
Series [7] concerns NIH3T3. Description: Cytotoxicity against mouse NIH3T3 cells assessed as reduction in cell viability measured after 72 hrs by SRB assay. Type of series: cell-based. The note with it: NIH3T3, 72 h. In a few lines: (§1)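 Sulforhodamine B assay on human tumour lines A375 (epithelial melanoma), HT29 (colorectal adenocarcinoma), MCF-7 (breast adenocarcinoma), A2780 (ovarian carcinoma) and FaDu (squamous cell carcinoma). Non-malignant NIH 3T3 (mouse fibroblasts) and HEK293 (human embryonic kidney) cells were also tested. EC50 values are given as mean ± standard mean error.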

The test system of series [8] is A-375. The series can be described thus: Cytotoxicity against human A-375 cells assessed as reduction in cell viability upto 30 uM measured after 72 hrs by SRB assay. Type of series: functional, cell-based. The settings on record: dose microM <=30, time 72.0 hrs. In a few lines:
as §1

For series [9], the system named is HT-29. Description: Cytotoxicity against human HT-29 cells assessed as reduction in cell viability upto 30 uM measured after 72 hrs by SRB assay. It is filed as functional, cell-based. The settings on record: dose microM <=30, time 72.0 hrs. In a few lines:
as §1

Series [10] concerns MCF7. Description: Cytotoxicity against human MCF7 cells assessed as reduction in cell viability upto 30 uM measured after 72 hrs by SRB assay. It is filed as functional, cell-based. The note with it: dose microM <=30, time 72.0 hrs. The procedure, abridged: as §1
The test system of series [11] is A2780. The series can be described thus: Cytotoxicity against human A2780 cells assessed as reduction in cell viability upto 30 uM measured after 72 hrs by SRB assay. The note with it: dose microM <=30, time 72.0 hrs. Type of series: functional, cell-based. In a few lines:
as §1

The subject of series [12] is FaDu. Description: Cytotoxicity against human FaDu cells assessed as reduction in cell viability upto 30 uM measured after 72 hrs by SRB assay. The note with it: dose microM <=30, time 72.0 hrs. Type of series: functional, cell-based. The procedure, abridged:
as §1

In series [13] the test system is NIH3T3. The series can be described thus: Cytotoxicity against mouse NIH3T3 cells assessed as reduction in cell viability upto 30 uM measured after 72 hrs by SRB assay. Type of series: cell-based. The note with it: nih3t3, 72 h. In a few lines:
as §1

Series [14] relates to HEK293. Description: Cytotoxicity against human HEK293 cells assessed as reduction in cell viability upto 30 uM measured after 72 hrs by SRB assay. Type of series: cell-based. The note with it: hek293, 72 h. The procedure, abridged: as §1
A short description of series [15]: Drug uptake in human A-375 cells measured after 24 hrs by fluorescence imaging analysis. Type of series: ADME, cell-based. The note with it: a-375, 24 h. The procedure, abridged:
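Fluorescence imaging of cells after a prolonged 24 h incubation with compound, to judge entry into the cells.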

Series [16] in a line: Drug uptake in Mitochondria of human A-375 cells at 5.4 uM measured after 12 hrs by Mito-tracker based fluorescence imaging analysis. Type of series: ADME. The note with it: a-375, 12 h.
Series [17] is described as follows: Drug uptake in endoplasmic reticulum of human A-375 cells at 5.4 uM measured after 12 hrs by ER-tracker based fluorescence imaging analysis. It is filed as ADME, subcellular. The note with it: a-375, 12 h. In a few lines:
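Living A375 cells were incubated with compound for 12 h, co-stained with ER-Tracker, and imaged by fluorescence microscopy. Compound, tracker and merged channels were compared for localisation in the endoplasmic reticulum.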

The structures appear in SMILES notation. pEC50: −log10 of the molar value. Active and inactive are the calls of the source. The rule behind the calls is not given here. Bounds are passed on as bounds.

`C=C(C)[C@@H]1CC[C@]2(C(=O)N3CCN(C(=O)C4=C(C)C=C(C)N5C[N+](CCCCCCCCCCCC)(CCCCCCCCCCCC)N=C45)CC3)CC[C@]3(C)[C@H](CC[C@@H]4[C@@]5(C)CC[C@H](OC(C)=O)C(C)(C)[C@@H]5CC[C@]43C)[C@@H]12`: the pEC50 (commonly −log10 of the EC50, conventionally taken in molar units) was 4.88 in the series on HEK293 [1]; 4.77 with A-375 [2]; 4.60 in the series on HT-29 [3]; 4.80 in the series with MCF7 [4]; 4.96 in the series with A2780 [5]; 4.97 in the series with FaDu [6]. Besides, in the series with NIH3T3 [7], the pEC50 was less than 4.52.

In the case of `CCN(CC)c1ccc2c(-c3ccccc3C(=O)O)c3ccc(=[N+](CC)CC)cc-3oc2c1` [RHODAMINE], the negative logarithm of the EC50 (pEC50) in the series on HEK293 [1], in the series on A-375 [2], with HT-29 [3], in the series on MCF7 [4], with A2780 [5] and in the series on FaDu [6] was less than 4.52 in each case. The negative logarithm of the EC50 (pEC50) with NIH3T3 [7] was less than 4.52.

As to `C=C(C)[C@@H]1CC[C@]2(C(=O)N3CCN(C(=O)C4=Cc5ccccc5N5C[N+](CC)(CC)N=C45)CC3)CC[C@]3(C)C(=CC[C@@H]4[C@@]5(C)CC[C@H](OC(C)=O)C(C)(C)[C@@H]5CC[C@]43C)[C@H]12`, the pEC50 with HEK293 [1] is 4.78; in the series with A-375 [2] it was 4.68; in the series with HT-29 [3], 4.57; in the series with MCF7 [4], 4.74; in the series with A2780 [5], 4.85; with FaDu [6], 4.55. Besides, the pEC50 with NIH3T3 [7] was less than 4.52.

As for `CCCCCC[N+]1(CCCCCC)CN2C(C)=CC(C)=C(C(=O)[O-])C2=N1`, the result in the series on A-375 [8], with HT-29 [9], with MCF7 [10], with A2780 [11] and with FaDu [12] was inactive. Also, the negative-log EC50 (pEC50) in the series with A-375 [2], in the series with HT-29 [3], in the series on MCF7 [4], in the series on A2780 [5], in the series on FaDu [6] and in the series on NIH3T3 [7] was less than 4.52 each time. Moreover, the Activity entry with NIH3T3 [13] and in the series with HEK293 [14] was “Non-Toxic” throughout. The Drug uptake entry in series [15] is on record as “Not Active”.

Consider `C=C(C)[C@@H]1CC[C@]2(C(=O)N3CCN(C(=O)C4=C(C)C=C(C)N5C[N+](CCCCCC)(CCCCCC)N=C45)CC3)CC[C@]3(C)[C@H](CC[C@@H]4[C@@]5(C)CC[C@H](OC(C)=O)C(C)(C)[C@@H]5CC[C@]43C)[C@@H]12.[Cl-]`, for which the pEC50 with HEK293 [1] was 5.52; in the series with A-375 [2], 5.27; in the series on HT-29 [3], 5.12; in the series on MCF7 [4], 5.31; in the series with A2780 [5], 5.34; with FaDu [6], 5.22. For the same compound, the negative-log EC50 (pEC50) in the series on NIH3T3 [7] is 5.18. Moreover, the values for the Drug uptake entry in series [16] and in series [17] were “Not Active” and “Active”, respectively.

As to `C=C(C)[C@@H]1CC[C@]2(C(=O)NCCNC(=O)C3=Cc4ccccc4N4C[N+](CC)(CC)N=C34)CC[C@]3(C)C(=CC[C@@H]4[C@@]5(C)CC[C@H](OC(C)=O)C(C)(C)[C@@H]5CC[C@]43C)[C@H]12`, the pEC50 was 4.87 in the series with HEK293 [1]; 4.73 in the series on A-375 [2]; 4.57 in the series on HT-29 [3]; 4.75 with MCF7 [4]; 4.74 in the series on A2780 [5]; 4.91 with FaDu [6]. Besides, in the series with NIH3T3 [7], the pEC50 is 4.76.

`CCCCCCCC[N+]1(CCCCCCCC)CN2C(C)=CC(C)=C(C(=O)[O-])C2=N1`: the result with A-375 [8], in the series on HT-29 [9], in the series with MCF7 [10], in the series with A2780 [11] and in the series on FaDu [12] was inactive. For the same compound, the negative-log EC50 (pEC50) in the series on A-375 [2], in the series on HT-29 [3], with MCF7 [4], in the series with A2780 [5], in the series with FaDu [6] and in the series on NIH3T3 [7] was less than 4.52 in each case. Further, the Activity result in the series with NIH3T3 [13] and with HEK293 [14] was “Non-Toxic” in each case. Besides, the Drug uptake entry in series [15] is on record as “Not Active”.
